EphB4 antag: blocks human EphB4 binding to ephrin-B2. EphB4 LBD / TNYL-RAW-Alexa532 peptide, fluorescence polarization. inhibition, % at 7 µM. 97,000 compounds, 0.15% hits;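 active means inhibition above the screen-wide mean inhibition plus 3 SD, cut at about 15% in these data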;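 further: 0% = DMSO wells and 100% = excess unlabeled TNYL-RAW peptide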
HIV Rev-RRE inh: inhibitors of HIV-1 Rev-RRE RNA interaction; Rev peptide-RRE RNA binding, FRET; inhibition, % at 8 µM; 97,000 compounds, 0.79% hits; AID 704;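 active means inhibition above the screen-wide mean plus 3 SD, cut at about 35% in these data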;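 further: 0% = median DMSO wells and 100% = median Neomycin B control wells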
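Assay system: Rev peptide and RRE RNA, both fluorescently labelled; times: 5 min preincubation and 15 min binding, 25 °C; detection: FRET, ex 480 nm, em 540 and 671 nm; read-out basis: % inhibition from 671/540 nm acceptor-to-donor ratio, scaled between controls; benchmarks: DMSO low control, neomycin B high control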
Smad3 inh: Smad3 (human) transcription factor binding inhibition; P84022; TR-FRET Smad3/Dy647-FoxH1 peptide binding, europium anti-His; inhibition, % at 25 µM; 88,000 compounds, 0.29% hits; AID 630;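 active means compounds that reduce the energy-transfer binding signal between the protein and its labelled peptide by more than half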;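 further: 0% = Smad3 plus labelled peptide maximal FRET and 100% = peptide-only background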
Mac1 fbg enh: increases human CD11b/CD18 adhesion to fibrinogen; AID 1499; 93,000 compounds, 0.07% hits; K562 CD11b/CD18 adhesion to fibrinogen, ATPlite luminescence; activation, % at 10 µM; P05107+P11215;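 active means 10 µM primary screen giving 50% or more activity, confirmed by 40% or more on retest at that dose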
Target sequence (P05107 whole entry, looked up, other chains not shown): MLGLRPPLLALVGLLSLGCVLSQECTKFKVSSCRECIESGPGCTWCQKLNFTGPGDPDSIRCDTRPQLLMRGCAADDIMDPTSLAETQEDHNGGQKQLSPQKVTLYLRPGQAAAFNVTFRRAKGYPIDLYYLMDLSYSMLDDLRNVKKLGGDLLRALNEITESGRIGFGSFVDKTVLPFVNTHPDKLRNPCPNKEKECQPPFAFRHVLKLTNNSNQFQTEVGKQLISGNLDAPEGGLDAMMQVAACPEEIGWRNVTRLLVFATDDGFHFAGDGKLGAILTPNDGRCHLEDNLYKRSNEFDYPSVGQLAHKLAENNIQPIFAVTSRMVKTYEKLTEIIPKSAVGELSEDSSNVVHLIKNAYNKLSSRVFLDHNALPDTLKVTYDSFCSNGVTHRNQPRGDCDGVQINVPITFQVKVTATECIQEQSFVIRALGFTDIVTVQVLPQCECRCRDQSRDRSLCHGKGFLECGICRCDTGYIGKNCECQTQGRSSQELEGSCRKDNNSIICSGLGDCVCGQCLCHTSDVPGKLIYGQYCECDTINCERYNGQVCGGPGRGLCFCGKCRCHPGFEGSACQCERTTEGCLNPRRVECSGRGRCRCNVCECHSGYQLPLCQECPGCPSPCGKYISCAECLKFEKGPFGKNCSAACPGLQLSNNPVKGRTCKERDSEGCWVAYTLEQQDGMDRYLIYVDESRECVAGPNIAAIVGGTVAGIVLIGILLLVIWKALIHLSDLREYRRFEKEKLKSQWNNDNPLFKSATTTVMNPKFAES
Phagocyt inh: macrophage phagocytosis inhibition; J774A.1 macrophage IgG-bead phagocytosis, imaging; inhibition, % at 5 µM; 110,000 compounds, 0.07% hits; AID 1029;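 active means inhibition above the mean of the plate negative controls plus 5 SD, cut at about 13% in these data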;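 further: phagocytic index as fraction of beads internalized from green versus red external bead signal; plate controls were DMSO negative control for no effect and cytochalasin-D positive control for full effect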
Mac1 fbg inh: CD11b/CD18-fibrinogen binding inhibition | AID 1497 | inhibition, % at 10 µM | 93,000 compounds, 0.54% hits | K562 CD11b/CD18 adhesion to fibrinogen, ATPlite luminescence; Mn2+ added to activate the integrin;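 active means primary inhibition of 50% or more at 10 µM, then 40% or more on retest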
The depositor's hits bear a star; / = no result shown; [ ] = remark or other dose. Only some compounds are listed: those with a hit (about 1.3% of all), similar ones and a draw of the others.

SMILES | EphB4 antag | HIV Rev-RRE inh | Smad3 inh | Mac1 fbg enh | Phagocyt inh | Mac1 fbg inh
CCCn1nc([N+](=O)[O-])c(C(C#N)c2nc3ccccc3o2)c(Cl)c1=O (centres undefined) | / | / | / | -8 | 1 | 99*
Cc1nn(-c2cccc(Cl)c2)c2nc(C(F)(F)F)[nH]c(=O)c12 | / | / | / | -8 | -6 | 102*
CN=Cc1sc2ccccc2c1O | 1 | 1 | -4 | -2 | -2 | -1
CCc1ccc(CNC(=O)c2cc3c(C)nc4ccccc4c3o2)cc1 | 4 | -1 | -18 | -8 | -1 | 94*
CCC(C)N1C(=O)/C(=C/c2c(NCCCOC(C)C)nc3c(C)cccn3c2=O)SC1=S (centres undefined) | -8 | 126*[fluorescence artefact?] | 4 | / | / | /
CCOC(=O)c1ccc(NC(=S)NCCc2ccccc2)cc1 | 4 | 0 | / | 0 | 2 | -12
Cc1ccc(C(=O)N/N=C(/CC(=O)c2cccs2)C(F)(F)F)cc1 | / | / | / | -9 | -9 | 98*
CCOC(=O)C1=C(c2ccccc2)N=c2s/c(=C\c3cccc(O)c3)c(=O)n2C1c1cccs1 (centres undefined) | -6 | 9 | / | / | / | /
N#CC1=C(N)OC2=C(CC/C2=C\c2ccccc2Cl)C1c1ccccc1Cl (centres undefined) | / | / | / | 8 | -4 | -9
Cc1ccsc1C1NC(=O)c2c(sc3c2CCN(C)C3)N1 (centres undefined) | 1 | 100*[fluorescence artefact?] | -3 | 3 | -1 | -3
c1ccc(CCc2cccnc2)nc1 | / | / | 10 | / | / | /
CCCSc1nc2sc3c(c2c(=O)[nH]1)CCN(Cc1ccccc1)C3 | 2 | 92*[fluorescence artefact?] | / | 56 | 0 | -3
O=C(O)CCc1ccc(-c2cccs2)n1NC(=O)c1ccc(Cl)cc1 | -3 | -4 | 1 | -3 | 79* | -3
COc1cccc(OCC(=O)Nc2c(C(=O)Nc3ccc(OC)cc3OC)oc3ccccc23)c1 | / | / | 13 | / | / | /
O=C(O)[C@@H](Cc1c[nH]c2ccccc12)C(=O)NO | / | / | 5 | / | / | /
Cc1ccc(C(=O)Cn2nnc3ccccc32)cc1 | -5 | -2 | / | / | / | /
CCOC(=O)c1cc(NC(=O)c2ccc(OC)cc2)c(=O)oc1-c1ccccc1 | -2 | 1 | / | -4 | / | 22
CCOC(=O)/C(=C\c1cccc(O)c1)c1nc2sc(C)c(C)c2c(=O)[nH]1 | / | / | / | / | -3 | /
COc1cccc(C2/C(=C(/O)c3ccncc3)C(=O)C(=O)N2CCCN2CCOCC2)c1OC (centres undefined) | / | / | 13 | / | / | /
CCCC1=C(C(=O)OCC)C(c2ccc(F)cc2)n2ncnc2N1 (centres undefined) | -5 | 13 | 8 | 0 | -1 | -9
Cc1cc(O)c(-c2cc(O)c(C)cc2O)cc1O | / | / | 83* | / | / | /
CCCc1nnc(NC(=O)CCCC(=O)O)s1 | -6 | 0 | / | / | / | /
Cn1/c(=N/N=C/c2ccc([N+](=O)[O-])cc2)sc2ccccc21 | 5 | 58* | / | / | / | /
CCOc1cc(N(CC)CC)ccc1/C=C(/C#N)c1nc2ccccc2[nH]1 | -6 | 132*[fluorescence artefact?] | / | / | / | /
NC1=C(O)C(=O)[C@H](c2c[nH]c3ccc(OCc4ccccc4)cc23)O1 | / | / | 10 | / | / | /
SMILES | EphB4 antag | HIV Rev-RRE inh | Smad3 inh | Mac1 fbg enh | Phagocyt inh | Mac1 fbg inh
O=C(CN1CCN(Cc2ccc(Cl)cc2)C1=O)NCCCN1CCOCC1 | -4 | -3 | -11 | 6 | -1 | -12
O=C(Nc1ccccc1[N+](=O)[O-])C1=C(O)CCn2c1nc1ccccc12 | 2 | -4 | 51* | -1 | -1 | 5
CCOc1cc(-c2cc(-c3ccc(C)cc3)nc(N)c2C#N)ccc1O | 2 | 39* | 6 | 0 | -2 | -2
COc1cc(CN(C)CC(=O)c2[nH]c(C)c(C(C)=O)c2C)ccc1OC(F)F | -6 | 10 | / | -7 | / | 74*
COc1ccc(/C=C/c2ccncc2)c2ccccc12 | -3 | 141*[fluorescence artefact?] | 8 | 1 | 0 | 19
COC(=O)c1cc2c(C)cc3ccc(C)cn3c-2c1C(=O)OC | -1 | 36* | / | -1 | -2 | -14
O=C(O)C(Sc1ccc(Cl)cc1)Sc1ccc(Cl)cc1 | / | / | -2 | / | / | /
Cc1ccc(S(=O)(=O)N2C(=S)SCC2(C)C)cc1 | 5 | 11 | 9 | -4 | -1 | -13
Nc1nc(-c2ccc3ccccc3c2)cc(-c2cc(-c3ccc4ccccc4c3)nc(N)n2)n1 | / | / | -2 | / | / | /
C[N+](C)(C)CCN[N@+]1(C)CCCc2ccccc21 | / | / | 103* | / | / | /
CCc1cc(/C(Cc2csc(C)n2)=N/O)c(O)cc1O | 3 | 6 | -1 | -9 | -2 | 80*
Fc1ccc(C2CC(c3ccco3)=NN2c2ccccc2)cc1 (centres undefined) | -7 | 0 | / | -2 | -2 | 5
CC(C)(C)C1CCC2(CC1)SCC(=O)N2c1ccccc1 (centres undefined) | 16* | 7 | -4 | -2 | 0 | 9
Cc1ccc(C2C(C#N)=C(N)SC(N)=C2C#N)cc1 | -5 | 59* | 9 | -5 | -1 | 5
C[N+]1(CCC[N+]2(C)C[C@@H]3[C@H](C2)[C@@H]2C=C[C@H]3CC2)CCOCC1 (some centres undefined) | / | / | 37 | / | / | /
Nc1ccn([C@H]2O[C@@H](COP(=O)(O)O)[C@H](O)[C@H]2O)c(=O)n1 | / | / | 79* | / | / | /
COC(=O)Oc1ccc(/C=N/NC(=O)CSCc2ccccc2Br)cc1OC | 2 | 14 | / | -6 | 0 | 54*
O=[N+]([O-])c1ccc(N/N=C/c2c[nH]c3ccccc23)c(S(=O)(=O)Nc2ccc(Cl)cc2)c1 | 5 | 65*[fluorescence artefact?] | / | -4 | -2 | 14
O=C(CCN1CCCCC1)c1csc2ccccc12 | / | / | 5 | / | / | /

Source: PubChem (several laboratories)
